Converted amounts (≈) assume the structure as drawn. The source made the active and inactive calls. The rule behind the calls is not given here.
Assays:
Staphylococcus aureus = test: Antimicrobial activity against Staphylococcus aureus; type: functional
[1] = Selectivity index, ratio of IC50 for human HeLa cells to MIC for Candida albicans CAF2-1
In short: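 SI = HeLa IC50 (SRB assay, 48 h) divided by the C. albicans CAF2-1 MIC (YNB pH 4.6, 24 h, 34 °C broth microdilution).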

Pseudomonas aeruginosa = test: Antimicrobial activity against Pseudomonas aeruginosa; type: functional
Saccharomyces cerevisiae = test: Antimicrobial activity against Saccharomyces cerevisiae BY4741 after 24 hrs by two fold serial dilution method; type: functional; conditions: BY4741, 24 h
In short: (§1)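 Broth microdilution per EUCAST. Yeasts diluted to 2 × 10^5 cells/mL in YNB with 2% glucose, pH 4.6. Compound stocks 10 mg/mL in DMSO, twofold serial dilutions, 1% DMSO final. Drug-free and sterility controls included. Incubated 24 h at 34 °C. MIC is the lowest concentration giving OD450 ≤50% of the compound-free culture. For S. cerevisiae, YNB was supplemented with Complete Supplement Mixture.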

Pichia kudriavzevii = test: Antimicrobial activity against Candida krusei ATCC 6258 after 24 hrs by two fold serial dilution method; type: functional; conditions: ATCC 6258, 24 h; in short: as §1
Candida parapsilosis = test: Antimicrobial activity against Candida parapsilosis ATCC 22019 after 24 hrs by two fold serial dilution method; type: functional; conditions: Lodderomyces parapsilosis, ATCC 22019, 24 h; in short: as §1
Escherichia coli = test: Antimicrobial activity against Escherichia coli; type: functional
Nakaseomyces glabratus = test: Antimicrobial activity against Candida glabrata after 24 hrs by two fold serial dilution method; type: functional; in short: as §1
Candida tropicalis = test: Antimicrobial activity against Candida tropicalis ATCC 75 after 24 hrs by two fold serial dilution method; type: functional; conditions: ATCC 75, 24 h; in short: as §1
Candida albicans [2] = test: Antibiofilm activity against Candida albicans CAF2-1 assessed as reduction in metabolic activity after 48 hrs by XTT assay; type: functional; conditions: CAF2-1, 48 h
Candida albicans [3] = test: Antimicrobial activity against Candida albicans CAF2-1 after 24 hrs by two fold serial dilution method; type: functional; conditions: CAF2-1, 24 h; in short: as §1
HeLa = test: Cytotoxicity against human HeLa cells after 48 hrs by SRB assay; type: cell-based
In short: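 Sulforhodamine B assay in HeLa cells (DMEM + 10% FBS, 37 °C, 5% CO2), seeded at 10^4 cells/well. After 24 h, cells were PBS-washed and exposed to twofold dilutions from 100 μg/mL for 48 h. A day-1 plate was fixed as baseline. OD492 growth = (treated d3 − d1)/(DMSO d3 − d1) × 100. IC50 was obtained by dose–response curve fitting.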

Candida albicans [4] = test: Antimicrobial activity against Candida albicans CAF2-1 assessed as cytoplasmic content disorganization at 2 ug/ml after 18 hrs by uranyl acetate/lead citrate staining based transmission electron microscopy; type: functional, organism-based
In short: (§2)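 CAF2-1 grown in YNB pH 4.6 at 37 °C for 2 h. Compound (1 mg/mL DMSO stock) then added at 1 or 2 μg/mL. DMSO-treated and untreated controls. Samples taken at 4 and 18 h and pelleted. Prefixed in 3% glutaraldehyde–2% paraformaldehyde in 0.07 M phosphate pH 7, postfixed in 1% OsO4, ethanol-dehydrated and embedded in LR White. 0.08 μm sections stained with uranyl acetate/lead citrate and viewed by TEM.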

Candida albicans [5] = test: Antimicrobial activity against Candida albicans CAF2-1 assessed as breakage zones of plasmic membrane at 1 ug/ml after 18 hrs by uranyl acetate/lead citrate staining based transmission electron microscopy; type: functional, organism-based; in short: as §2
Candida albicans [6] = test: Antimicrobial activity against Candida albicans CAF2-1 assessed as breakage zones of plasmic membrane at 2 ug/ml after 18 hrs by uranyl acetate/lead citrate staining based transmission electron microscopy; type: functional, organism-based; in short: as §2
Candida albicans [7] = test: Antimicrobial activity against Candida albicans CAF2-1 assessed as punctual disruption of nuclear membrane at 2 ug/ml after 4 hrs by uranyl acetate/lead citrate staining based transmission electron microscopy; type: functional, organism-based; in short: as §2
Candida albicans [8] = test: Antimicrobial activity against Candida albicans CAF2-1 assessed as cytoplasmic content disorganization at 1 ug/ml after 18 hrs by uranyl acetate/lead citrate staining based transmission electron microscopy; type: functional, organism-based; in short: as §2
Candida albicans [9] = test: Antimicrobial activity against Candida albicans CAF2-1 assessed as accumulation of dark corpuscles in nucleus at 2 ug/ml after 4 hrs by uranyl acetate/lead citrate staining based transmission electron microscopy; type: functional, organism-based; in short: as §2
Candida albicans [10] = test: Antimicrobial activity against Candida albicans CAF2-1 assessed as accumulation of dark corpuscles in nucleus at 1 ug/ml after 4 hrs by uranyl acetate/lead citrate staining based transmission electron microscopy; type: functional, organism-based; in short: as §2
Candida albicans [11] = test: Antimicrobial activity against Candida albicans CAF2-1 assessed as punctual disruption of nuclear membrane at 1 ug/ml after 4 hrs by uranyl acetate/lead citrate staining based transmission electron microscopy; type: functional, organism-based; in short: as §2

SMILES | MIC (Staphylococcus aureus) [µg/mL] | Selectivity Index [1] | MIC (Pseudomonas aeruginosa) [µg/mL] | MIC (Saccharomyces cerevisiae) [µg/mL] | MIC (Pichia kudriavzevii) [µg/mL] | MIC (Candida parapsilosis) [µg/mL] | MIC (Escherichia coli) [µg/mL] | MIC (Nakaseomyces glabratus) [µg/mL] | MIC (Candida tropicalis) [µg/mL] | MIC (Candida albicans [2]) [µg/mL] | MIC (Candida albicans [3]) [µg/mL] | IC50 (HeLa) [µg/mL] | Activity (Candida albicans [4]) | Activity (Candida albicans [5]) | Activity (Candida albicans [6]) | Activity (Candida albicans [7]) | Activity (Candida albicans [8]) | Activity (Candida albicans [9]) | Activity (Candida albicans [10]) | Activity (Candida albicans [11])
CCCCCCCC[C@@H]1CCCc2[nH]c(C)c(OC)c(=O)c21 | > 32 | 1.5 | > 32 | > 32 | 32 (≈ 105 µM) | 32 (≈ 105 µM) | > 32 | > 32 | > 32 | 32 (≈ 105 µM) | 16 (≈ 52.4 µM) | 24.7 (≈ 80.9 µM) |  |  |  |  |  |  |  | 
CCCCCCCC[C@H]1CCCc2c1c(=O)c(OC)c(C)n2OC | > 32 | 1 | > 32 | 16 (≈ 47.7 µM) | 16 (≈ 47.7 µM) | 2 (≈ 5.96 µM) | > 32 | 32 (≈ 95.4 µM) | 32 (≈ 95.4 µM) | 16 (≈ 47.7 µM) | 16 (≈ 47.7 µM) | 16.1 (≈ 48 µM) |  |  |  |  |  |  |  | 
CCCCCCCC[C@@H]1CCCc2c1c(=O)c(OC)c(CO)n2OC | > 32 | 0.8 | > 32 | > 32 | > 32 | > 32 | > 32 | > 32 | > 32 | 16 (≈ 45.5 µM) | 32 (≈ 91 µM) | 26.6 (≈ 75.7 µM) |  |  |  |  |  |  |  | 
COc1c(C)[nH]c2c(c1=O)[C@@H](CCCCCc1ccccc1)CC[C@H]2OC | > 32 | 0.4 | > 32 | > 32 | > 32 | > 32 | > 32 | > 32 | > 32 | 32 (≈ 86.6 µM) | 32 (≈ 86.6 µM) | 11.9 (≈ 32.2 µM) |  |  |  |  |  |  |  | 
CCCCCCCCc1ccc(OC)c2[nH]c(C)c(OC)c(=O)c12 | > 32 | 1.8 | > 32 | > 32 | > 32 | > 32 | > 32 | > 32 | > 32 | 16 (≈ 48.3 µM) | 8 (≈ 24.1 µM) | 14.4 (≈ 43.4 µM) |  |  |  |  |  |  |  | 
COc1c(C)n(OC)c2c(c1=O)[C@@H](CCCCCc1ccccc1)CCC2 | > 32 | 0.3 | > 32 | 16 (≈ 43.3 µM) | 32 (≈ 86.6 µM) | 2 (≈ 5.41 µM) | > 32 | 32 (≈ 86.6 µM) | 32 (≈ 86.6 µM) | 32 (≈ 86.6 µM) | 32 (≈ 86.6 µM) | 9.5 (≈ 25.7 µM) | Active | Active | Active | Active | Active | Active | Active | Active
CCCCCCCC[C@H]1CCC(=O)c2[nH]c(C)c(OC)c(=O)c21 | > 32 | 0.7 | > 32 | > 32 | 16 (≈ 50.1 µM) | 4 (≈ 12.5 µM) | > 32 | > 32 | > 32 | 16 (≈ 50.1 µM) | 32 (≈ 100 µM) | 23.4 (≈ 73.3 µM) |  |  |  |  |  |  |  | 
OC(Cn1cncn1)(Cn1cncn1)c1ccc(F)cc1F [FLUCONAZOLE] |  | >200 |  | 16 (≈ 52.2 µM) | 32 (≈ 104 µM) | 4 (≈ 13.1 µM) |  | > 128 | 4 (≈ 13.1 µM) | > 256 | 0.5 (≈ 1.63 µM) | > 100 |  |  |  |  |  |  |  | 
CCCCCCCC[C@H]1CC[C@@H](O)c2[nH]c(C)c(OC)c(=O)c21 |  | 1.6 |  | > 32 | 32 (≈ 99.5 µM) | > 32 |  | > 32 | > 32 | 16 (≈ 49.8 µM) | 32 (≈ 99.5 µM) | 50 (≈ 156 µM) |  |  |  |  |  |  |  | 
CCCCCCCC[C@H]1CC[C@@H](OC)c2[nH]c(C)c(OC)c(=O)c21 | > 32 | 5 | > 32 | > 32 | > 32 | > 32 | > 32 | > 32 | > 32 | 8 (≈ 23.8 µM) | 4 (≈ 11.9 µM) | 20 (≈ 59.6 µM) | Active | Active | Active | Active | Active | Active | Active | Active
CC[C@H](C)C[C@H](C)CCCCCCCCC(=O)N[C@H]1C[C@@H](O)[C@@H](NCCN)NC(=O)[C@@H]2[C@@H](O)CCN2C(=O)[C@H]([C@H](O)CCN)NC(=O)[C@H]([C@H](O)[C@@H](O)c2ccc(O)cc2)NC(=O)[C@@H]2C[C@@H](O)CN2C(=O)[C@H]([C@@H](C)O)NC1=O [CASPOFUNGIN] |  | >400 |  | 0.3 (≈ 0.274 µM) | 0.1 (≈ 0.0915 µM) | 1 (≈ 0.915 µM) |  | 0.1 (≈ 0.0915 µM) | 0.5 (≈ 0.457 µM) | 0.1 (≈ 0.0915 µM) | 0.3 (≈ 0.274 µM) | > 100 |  |  |  |  |  |  |  | 
CCCCCCCC[C@@H]1CCCc2[nH]c(CO)c(OC)c(=O)c21 |  | 0.8 |  | > 32 | 32 (≈ 99.5 µM) | > 32 |  | > 32 | > 32 | 16 (≈ 49.8 µM) | 32 (≈ 99.5 µM) | 24.4 (≈ 75.9 µM) |  |  |  |  |  |  |  | 

From ChEMBL document CHEMBL3797157, “Antifungal Quinoline Alkaloids from Waltheria indica” (J Nat Prod, 2016)
